ChEMBL document CHEMBL4842335, “Discovery of penipanoid C-inspired 2-(3,4,5-trimethoxybenzoyl)quinazolin-4(3H)-one derivatives as potential anticancer agents by inhibiting cell proliferation and inducing apoptosis in hepatocellular carcinoma cells” (Eur J Med Chem, 2021)
Active and inactive are the calls of the source. The rule behind the calls is not given here.

What was measured:
Bel-7402 [1] = experiment: Induction of cell cycle arrest in human Bel-7402 cells assessed as accumulation at G1 phase at 0.8 uM incubated for 48 hrs by flow cytometry (reference value: 46.32%); type: functional
HepG2 [2] = experiment: Induction of cell cycle arrest in human HepG2 cells assessed as accumulation at G2/M phase at 1.6 uM incubated for 48 hrs by flow cytometry (reference value: 24.89%); type: functional
In short: (§1)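 HepG2 treated 48 h with 0, 0.8 or 1.6 µM (DMSO control); phase distribution by flow cytometry using a cell cycle and apoptosis kit; mean with SD, n = 3.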

HCT-116 = experiment: Cytotoxicity against human HCT116 cells assessed as inhibition of proliferation incubated for 72 hrs by MTT assay; type: functional, cell-based; details: HCT-116, 72 h
In short: (§2)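 Cells plated at 3×10³/well, grown overnight in DMEM + 10% FBS, then exposed to compounds (DMSO stocks; 0.1% DMSO negative control) for 72 h at 37 °C. MTT (5 mg/mL in PBS, added at 10%) for 4 h, formazan dissolved in DMSO, A570 read. Inhibition = (Ac−As)/(Ac−Ab)×100; IC50 by calculator; ≥3 independent repeats.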

A549 = experiment: Cytotoxicity against human A549 cells assessed as inhibition of proliferation incubated for 72 hrs by MTT assay; type: functional, cell-based; details: A549, 72 h; in short: as §2
HepG2 [3] = experiment: Antitumor activity against human HepG2 cells xenografted in BALB/c mouse assessed as tumor growth inhibition at 8 mg/kg, ip relative to control; type: functional; details: read-out: TGI
In short: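 Female BALB/c nude mice (14–17 g) given HepG2 s.c. (1×10⁶/mouse); at 100–200 mm³ tumours, randomised to 3 groups of 5. Daily i.p. dosing at 4 or 8 mg/kg for 20 days; vehicle 15% N-methylpyrrolidone/25% Solutol HS-15/60% saline. Caliper volume twice weekly, TV = width² × length/2; inhibition from volume change versus vehicle group.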

Bel-7402 [4] = experiment: Inhibition of colony formation in human Bel-7402 cells at 1.6 to 3.2 uM measured after 10 days by crystal violet staining based assay relative to control; type: functional, cell-based; details: dose 1.6-3.2 µM, time 10.0 day
In short: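 1000 cells/well seeded, attached overnight in DMEM + 10% FBS, then grown 10 days at 37 °C, 5% CO₂ with 0, 0.2, 0.4, 0.8, 1.6 or 3.2 µM. Fixed in 4% paraformaldehyde 15 min, stained 0.1% crystal violet 30 min, colonies counted; formation rate relative to solvent control.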

HepG2 [5] = experiment: Induction of apoptosis in human HepG2 cells assessed as late apoptotic cells at 1.6 uM incubated for 48 hrs by Annexin V and dead cell assay kit (reference value: 1%); type: functional
In short: (§3)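 HepG2 cells were grown in DMEM and exposed to 0, 0.8, 1.6 or 3.2 µM test agent or DMSO vehicle for 48 h. Apoptosis was then read on a Muse cell analyzer using an Annexin V & Dead Cell kit, which separates live, early apoptotic, late apoptotic and dead populations. The figure legend gives n = 3 with SEM.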

Bel-7402 [6] = experiment: Induction of cell cycle arrest in human Bel-7402 cells assessed as accumulation at G2/M phase at 3.2 uM incubated for 48 hrs by flow cytometry (reference value: 25.20%); type: functional
HepG2 [7] = experiment: Induction of apoptosis in human HepG2 cells assessed as late apoptotic cells at 3.2 uM incubated for 48 hrs by Annexin V and dead cell assay kit (reference value: 1%); type: functional; in short: as §3
U-251 = experiment: Cytotoxicity against human U251 cells assessed as inhibition of proliferation incubated for 72 hrs by MTT assay; type: functional, cell-based; details: U-251, 72 h; in short: as §2
HepG2 [8] = experiment: Induction of apoptosis in human HepG2 cells assessed as early apoptotic cells at 1.6 uM incubated for 48 hrs by Annexin V and dead cell assay kit (reference value: 4.55%); type: functional; in short: as §3
[9] = Selectivity index, ratio of IC50 for human LO2 cells to IC50 for human HepG2 cells; type: toxicity; details: LO2 cells versus HepG2 cells, read-out: Selectivity Index
HepG2 [10] = experiment: Induction of cell cycle arrest in human HepG2 cells assessed as accumulation at G1 phase at 0.8 uM incubated for 48 hrs by flow cytometry (reference value: 46.88%); type: functional
[11] = Toxicity in BALB/c mouse xenografted with human HepG2 cells at 4 to 8 mg/kg, ip relative to control; type: organism-based; details: in vivo, dose 4-8 mg/kg
In short: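 Female BALB/c nude mice (14–17 g) carrying s.c. HepG2 xenografts (100–200 mm³), 5 per group. Dosed i.p. daily for 20 days at 4 or 8 mg/kg in 15% N-methylpyrrolidone/25% Solutol HS-15/60% saline, with vehicle controls. Body weight tracked over the treatment.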

NCI-H1299 = experiment: Cytotoxicity against human NCI-H1299 cells assessed as inhibition of proliferation incubated for 72 hrs by MTT assay; type: functional, cell-based; details: NCI-H1299, 72 h; in short: as §2
L02 = experiment: Cytotoxicity against human L-O2 cells assessed as inhibition of proliferation incubated for 72 hrs by MTT assay; type: cell-based; details: L02, 72 h
HepG2 [12] = experiment: Induction of cell cycle arrest in human HepG2 cells assessed as accumulation at G1 phase at 1.6 uM incubated for 48 hrs by flow cytometry (reference value: 46.88%); type: functional
HepG2 [13] = experiment: Induction of apoptosis in human HepG2 cells assessed as dead cells at 3.2 uM incubated for 48 hrs by Annexin V and dead cell assay kit (reference value: 0.55%); type: functional; in short: as §3
HepG2 [14] = experiment: Induction of apoptosis in human HepG2 cells assessed as early apoptotic cells at 0.8 uM incubated for 48 hrs by Annexin V and dead cell assay kit (reference value: 4.55%); type: functional; in short: as §3
HepG2 [15] = experiment: Induction of cell cycle arrest in human HepG2 cells assessed as accumulation at G2/M phase at 0.8 uM incubated for 48 hrs by flow cytometry (reference value: 24.89%); type: functional; in short: as §1
HepG2 [16] = experiment: Induction of apoptosis in human HepG2 cells assessed as dead cells at 0.8 uM incubated for 48 hrs by Annexin V and dead cell assay kit (reference value: 0.55%); type: functional; in short: as §3
[17] = target: Mitogen-activated protein kinase; ERK1/ERK2 (Homo sapiens) (UniProt P27361+P28482); experiment: Upregulation of ERK1/2 phosphorylation in human Bel-7402 cells incubated for 48 hrs by Western blot analysis
Mitogen-activated protein kinase; ERK1/ERK2 (Homo sapiens), sequence (P27361 whole entry, looked up): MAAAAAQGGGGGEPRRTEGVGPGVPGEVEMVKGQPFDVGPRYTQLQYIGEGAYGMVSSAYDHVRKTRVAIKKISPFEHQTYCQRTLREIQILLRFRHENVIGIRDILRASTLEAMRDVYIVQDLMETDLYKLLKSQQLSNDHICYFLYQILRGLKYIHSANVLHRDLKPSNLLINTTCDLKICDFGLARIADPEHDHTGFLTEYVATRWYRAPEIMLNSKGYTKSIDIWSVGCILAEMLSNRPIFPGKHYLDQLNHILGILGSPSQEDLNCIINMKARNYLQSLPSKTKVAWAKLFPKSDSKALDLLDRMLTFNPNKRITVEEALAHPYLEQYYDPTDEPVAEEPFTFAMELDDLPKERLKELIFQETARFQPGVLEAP
Mitogen-activated protein kinase; ERK1/ERK2 (Homo sapiens), sequence (P28482 whole entry, looked up): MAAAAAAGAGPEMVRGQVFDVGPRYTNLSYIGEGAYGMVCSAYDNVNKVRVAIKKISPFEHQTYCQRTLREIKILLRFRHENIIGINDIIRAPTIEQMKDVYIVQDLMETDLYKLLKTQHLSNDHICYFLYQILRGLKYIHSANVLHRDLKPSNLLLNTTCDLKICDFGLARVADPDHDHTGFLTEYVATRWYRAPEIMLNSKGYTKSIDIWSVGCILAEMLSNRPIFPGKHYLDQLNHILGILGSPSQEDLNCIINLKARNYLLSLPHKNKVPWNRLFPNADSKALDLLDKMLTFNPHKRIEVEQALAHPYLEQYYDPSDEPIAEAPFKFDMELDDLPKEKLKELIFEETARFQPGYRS

HepG2 [18] = experiment: Induction of reactive oxygen species generation in human HepG2 cells incubated for 48 hrs by DCFH-DA based fluorescent microscopy; type: functional, cell-based; details: dose 1.6-3.2 µM
In short: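 HepG2 cultured 48 h with 0, 0.8, 1.6 or 3.2 µM, washed, loaded with […] DCFH-DA for 20 min at 37 °C in the dark; fluorescence viewed by microscopy.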

HepG2 [19] = experiment: Induction of apoptosis in human HepG2 cells assessed as increase in cleaved Caspase 3 level at 1.6 to 3.2 uM after 48 hrs by Western blot analysis; details: dose 1.6-3.2 µM
Bel-7402 [20] = experiment: Induction of cell cycle arrest in human Bel-7402 cells assessed as accumulation at G1 phase at 3.2 uM incubated for 48 hrs by flow cytometry (reference value: 46.32%); type: functional

COc1cc(C(=O)c2nc3ccccc3c(=O)[nH]2)cc(OC)c1OC
Activity (Bel-7402 [1]): 39.2% | Activity (HepG2 [2]): 35.18% | IC50 (HCT-116): 5.47 µM | IC50 (A549): 3.88 µM | inhibition in vivo at 8 mg/kg (HepG2 [3]): 67.6% | Activity (Bel-7402 [4]): Active | Activity (HepG2 [5]): 6.7% | Activity (Bel-7402 [6]): 41.71% | Activity (HepG2 [7]): 24.15% | IC50 (U-251): 5.48 µM | Activity (HepG2 [8]): 11.7% | selectivity ratio [9]: 4.9 | Activity (HepG2 [10]): 37.84% | Activity [11]: Non-Toxic | IC50 (NCI-H1299): 13.9 µM | IC50 (L02): 6.01 µM | Activity (HepG2 [12]): 29.17% | Activity (HepG2 [13]): 0.55% | Activity (HepG2 [14]): 5.8% | Activity (HepG2 [15]): 28.73% | Activity (HepG2 [16]): 0.45% | Activity [17]: Dose-Dependent Effect | Activity (HepG2 [18]): Active | Activity (HepG2 [19]): Active | Activity (Bel-7402 [20]): 26.15%
